An excerpt weighted towards active compounds, which were near 2.3% of everything screened.
SKKanGAS inh: inhibitors of SKKanGAS S. pyogenes growth in kanamycin (SK-promoter or general growth effect); AID 1662; BacTiter-Glo, 6 h; 300,000 tested, 1.3% active; inhibition, % at 7.5 µM;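 active = mean replicate score, as percent of positive control median, at least 50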;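 note: strain carries kanamycin resistance gene driven by streptokinase promoter and grows in 40 µg/ml kanamycin; loss of luminescence reflects streptokinase promoter inhibition or plain growth inhibition; 0% = median of DMSO wells and 100% = positive control at its reference dose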
ARFGAP1 inh: rat ARFGAP1 inhibition; Q62848; Arfgap1-stimulated ARF1 GTP hydrolysis, GDP FP detection; inhibition, % at 16.5 µM; 360,000 tested, 0.26% active;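 active = inhibition above a per-plate limit, mean inhibition of low control wells plus 3 SD, cut at about 25% in these data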;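 note: 0% = DMSO wells with enzyme and 100% = wells lacking Arfgap1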
Target sequence (Q62848 1-136 limits assumed): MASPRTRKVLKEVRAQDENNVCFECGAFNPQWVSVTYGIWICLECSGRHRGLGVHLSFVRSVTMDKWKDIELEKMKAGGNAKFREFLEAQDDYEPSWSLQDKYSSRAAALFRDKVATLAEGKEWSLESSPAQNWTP
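Assay system: purified rat His6-Arfgap1 residues 1-136 (GAP domain); Reagent: human Δ17 ARF1 bound to GTP; Dosing: 16.5 µM single point, 1.26% DMSO; Times: GTP hydrolysis reaction 2 h at 25 °C; Signal: FP, GDP Alexa 633 tracer displaced from anti-GDP antibody, 620/688 nm; Measure: % inhibition from polarization.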
Calb FLC: affects C. albicans growth with fluconazole | C. albicans CaCi-2 (fluconazole-resistant clinical isolate) + fluconazole, Alamar Blue growth, 48 h | 300,000 tested, 0.57% active | growth inhibition, % (no concentration beside the values);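 active = growth inhibition above about 58% in most replicates, limit read from the data, passing the limit was not always enough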;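 note: all wells also contain fluconazole at 8 µg/ml as a sub-toxic cotreatment; 0% = median of DMSO wells and 100% = median of geldanamycin control wells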
HGIII-sPLA2 inh: Blocks human group III sPLA2 activity | AID 743126 | inhibition, % at 12.2 µM | Q9NZ20 | QFRET BODIPY PC-A2 liposome hydrolysis, fluorescence | 370,000 tested, 0.56% active;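 active = inhibition above mean plus 3 SD of compounds lying within the high and low control bounds, cut at about 19% in these data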;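 note: 0% = median of test compound wells and 100% = no enzyme DMSO wells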
Target sequence (Q9NZ20 whole entry, looked up): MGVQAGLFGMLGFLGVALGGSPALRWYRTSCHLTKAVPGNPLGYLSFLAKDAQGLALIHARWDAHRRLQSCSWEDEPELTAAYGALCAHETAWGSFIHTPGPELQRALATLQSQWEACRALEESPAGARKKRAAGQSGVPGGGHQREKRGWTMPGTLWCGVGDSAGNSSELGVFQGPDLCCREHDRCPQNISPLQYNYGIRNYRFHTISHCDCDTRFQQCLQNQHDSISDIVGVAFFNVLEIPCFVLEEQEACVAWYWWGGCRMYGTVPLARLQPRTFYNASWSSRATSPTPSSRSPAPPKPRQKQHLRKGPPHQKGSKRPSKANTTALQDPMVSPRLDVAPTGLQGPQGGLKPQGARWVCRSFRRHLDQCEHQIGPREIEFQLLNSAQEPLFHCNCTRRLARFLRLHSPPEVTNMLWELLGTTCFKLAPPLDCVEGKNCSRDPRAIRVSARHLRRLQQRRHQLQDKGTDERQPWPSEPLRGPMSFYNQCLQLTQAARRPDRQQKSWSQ
ASAP1 GAP inh: ASAP1 ArfGAP inhibition. Q9ULH1. 360,000 tested, 0.19% active. ASAP1-stimulated ARF1 GTP hydrolysis, GDP FP detection. inhibition, % at 16.5 µM. AID 624377; in the data active = inhibition above about 25%;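 note: 0% = vehicle with enzyme and substrate and 100% = no enzyme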
Active calls of the source: *; nt = no result shown.

SMILES | SKKanGAS inh | ARFGAP1 inh | Calb FLC | HGIII-sPLA2 inh | ASAP1 GAP inh
O=[N+]([O-])c1ccc(Sc2ccncn2)c([N+](=O)[O-])c1 | nt | -7 | nt | 3 | 1
CC(NC(=O)/C(C#N)=C/c1ccc([N+](=O)[O-])o1)c1ccccc1 (centres undefined) | 57* | 6 | 2 | -10 | -3
Cn1c(-c2cc(Br)ccc2O)n[nH]c1=S | 67* | 16 | -6 | 4 | 1
FC(F)(F)c1cc(Nc2ccccc2)nc(-c2ccccn2)n1 | 77* | -6 | 7 | -5 | -4
CSCc1cc(N(C)c2ccccc2)nc(-c2ccccn2)n1 | 75* | -4 | -33 | 0 | 0
COc1ccc(CC(=O)N(c2ccccc2)c2nc(C)cs2)cc1 | -12 | 8 | -2 | -1 | -20
Cc1nc(NC(=O)c2ccccc2)sc1Cc1ccc2c(c1)OCO2 | 11 | 6 | -21 | -14 | -1
CCc1ccc(N2C(=O)C3NN=C(C(=O)OCc4ccccc4)C3C2=O)cc1 (centres undefined) | 7 | -7 | 9 | 8 | 5
O=c1c2cc(Br)ccc2nc(-c2ccc(Cl)cc2)n1O | 89* | 1 | 24 | -2 | -2
C#CCNC(=O)C[C@H]1C[C@@]2(C(=O)OC)C(=C[C@H](C3CCCC3)O[C@@H]2C)N(Cc2ccco2)C1=O | nt | nt | nt | 3 | nt
C=CCN1C(C(=O)OC)CN(Cc2cn(Cc3ccc(C)cc3)nn2)CCS1(=O)=O (centres undefined) | nt | nt | nt | 3 | nt
CCC1C/C(=C\c2cc(OC)c(OC)cc2OC)C(=O)/C(=C/c2cc(OC)c(OC)cc2OC)C1 (centres undefined) | 38 | nt | 0 | nt | nt
COC(=O)[C@@]12CCCCC3=C1N(CCC3)C(=O)[C@H]2CC(=O)N1CCC(c2ccccc2)CC1 | nt | nt | nt | 13 | nt
O=C(N/N=C/c1cc([N+](=O)[O-])ccc1O)c1cccc(N2CCCC2=O)c1 | 55* | 6 | -1 | 2 | -2
CC(=O)Nc1ccc(Nc2cc(C(C)C)nc3c(-c4ccccc4)c(C)nn23)cc1 | 88* | 11 | 11 | 9 | 9
CC(=O)Nc1sc(N/N=C/c2ccccc2)nc1-c1ccc(C)cc1 | 4 | 2 | -2 | 9 | -4
COc1ccc(CCN(C(=S)Nc2ccccc2)C2CC(=O)N(c3ccccc3)C2=O)cc1 (centres undefined) | 26 | 5 | -8 | -10 | 0
COc1ccc(OC)c(S(=O)(=O)Nc2ccc(C(=O)Nc3cc(C)on3)cc2)c1 | nt | nt | nt | -16 | nt
C[C@@H](O[Si](c1ccccc1)(c1ccccc1)C(C)(C)C)[C@H]1C(=O)N[C@H](Cc2cn(S(=O)(=O)c3ccccc3)c3ccccc23)C(=O)N1C | nt | nt | nt | 7 | nt
O=C(CN1CCc2ccccc2C1)Nc1ccccc1N1CCCCCC1 | 86* | nt | -14 | nt | nt
Cc1[nH]c(-c2ccc(F)cc2)cc1C(=O)N1CCN(c2ccc(Cl)cc2)CC1 | 54* | 6 | 1 | -15 | 7
C/C=C/c1cccc(-c2nc(C(=O)NC3Cc4ccccc4C3)cc3c2[C@@H](CCO)N(C(C)=O)C3)c1 | nt | 23 | nt | -20 | -6
Oc1c(C(c2ccccn2)N2CCCCC2)cc(Cl)c2cccnc12 (centres undefined) | 54* | -5 | 9 | 10 | -10
Cc1cccc2sc(NNC(=O)c3cc(=O)c4ccccc4o3)nc12 | 85* | -6 | 66 | 19 | 8
Nc1ccc2oc(-c3ccccc3Cl)cc(=O)c2c1O | 5 | -3 | 0 | 7 | -4
SMILES | SKKanGAS inh | ARFGAP1 inh | Calb FLC | HGIII-sPLA2 inh | ASAP1 GAP inh
COc1ccc(O)c(C(=O)c2cc(SCC(=O)O)c3nc4sc5c(c4c(=O)n3c2)CCCC5)c1 | 52* | 6 | -4 | -2 | 7
Cn1c(=O)c2c(nc(SCc3ccccc3)n2Cc2ccc(Cl)cc2)n(C)c1=O | 80* | -12 | 0 | 0 | 2
CC(C)(C)C(=O)OC12CCCN(C1)/C(=C/c1cccnc1)C2 (centres undefined) | nt | nt | nt | 0 | nt
Cc1cc(C)cc(NC2=NC3(CCCCC3)N=C(N)N2)c1 | -1 | 0 | 8 | 2 | -8
CC(=O)OCC12COC3c4ccccc4OC(C)(CC1C)C3C2C (centres undefined) | -3 | 5 | 106* | -6 | 19
CCOC(=O)C1CCN(C(=O)C(C)(C)NC(=O)Nc2ccc(Cl)cc2Cl)CC1 | nt | nt | nt | 6 | nt
N#Cc1ccc(C(=O)Nc2nnc(-c3cccs3)o2)cc1 | 52* | 2 | -6 | -1 | -2
Cc1cc(/C=C2/SC(=O)NC2=O)c(C)n1-c1ccc(N2CCOCC2)cc1 | 90* | -9 | -1 | 3 | 11
Cc1ccc(C(=O)Nc2nc3ccccc3n2CCN2CCCC2)cc1 | 18 | 1 | -3 | 5 | 2
Cc1c(NC(=O)CSC2=C(C#N)C(c3ccccc3F)CC(=O)N2)c(=O)n(-c2ccccc2)n1C (centres undefined) | 96* | -3 | 4 | 5 | -2
COc1ccc2c(c1)c(CC(=O)NCc1cc([N+](=O)[O-])ccc1O)c(C)n2C(=O)c1ccc(Cl)cc1 | 51* | -2 | -2 | -6 | 15
CCCNC(=O)C[C@@H]1CC[C@H]2NC[C@H](O)COC[C@@H]2O1 | nt | -1 | nt | 7 | 12
O=C(Oc1ccc(NC2=NS(=O)(=O)c3ccccc32)cc1)c1cccnc1 | 59* | 8 | 2 | 3 | -1
Nc1ccc(-c2ccc(N)cc2C(F)(F)F)c(C(F)(F)F)c1 | 60* | 3 | -8 | 3 | 0
CCCCc1ccc2nc(NC(=O)c3ccc(Br)o3)sc2c1 | nt | nt | nt | -21 | nt
Oc1ccccc1-c1cc(-c2ccc3c(c2)OCCO3)n[nH]1 | -19 | 11 | 31 | -41 | 28*
Cc1cc(C)cc(NC(=O)C2(C(=O)C3CC3)CC(c3ccccc3C(F)(F)F)=NO2)c1 (centres undefined) | nt | nt | nt | -2 | nt
O=S1(=O)CC(N2CCC(c3ccccc3)CC2)CN1Cc1cn(Cc2ccc(C(F)(F)F)cc2)nn1 (centres undefined) | nt | -8 | nt | -4 | 0
CC(C)Oc1ccc(C(=O)Nc2ccc(Cl)c(S(=O)(=O)Nc3ccc(Cl)cc3)c2)cc1 | 110* | 14 | 1 | -15 | 22
O=c1c2ccccc2c(-c2ccccc2)nn1Cc1c(Cl)cccc1Cl | 75* | -9 | 61 | -6 | 12
O=C(Nn1c(Cc2ccccc2)nc2ccccc2c1=O)c1c(O)c2cccc3c2n(c1=O)CCC3 | 71* | -2 | 30 | 2 | 12
Cc1ccc(S(=O)(=O)Nc2ccc(Cl)cc2)cc1NC(=O)c1cc2c(s1)CCCC2 | 53* | -1 | 15 | -56 | 10
Cc1ccc2nc(-c3ccc(C#N)cc3)c(Cc3cccc(F)c3)n2c1 | nt | 5 | nt | -5 | 7
CC1(C)CC(=O)C2=C(C1)c1c(ccc3ccccc13)NC2c1cc([N+](=O)[O-])cc([N+](=O)[O-])c1O (centres undefined) | 72* | 2 | 111* | -10 | 5
COc1ccc(NC(=O)c2cn(-c3ccccc3)nc2-c2cc3ccccc3o2)cc1 | 7 | 10 | 15 | 0 | 29*
Nc1nonc1-n1nnc(C(=O)N/N=C/c2cc(Br)ccc2O)c1CNc1ccccc1 | 108* | 6 | 88* | 18 | -1
CCOC(=O)c1cccc(Nc2nc(-c3cccnc3)nc3ccccc23)c1 | 13 | 17 | -5 | -33 | 8
Cc1ccc(S(=O)(=O)N2c3ccccc3OCC2C(C)(C)C)cc1 (centres undefined) | 58* | 12 | 3 | 2 | 2
